Data published in ChEMBL document CHEMBL4513216, “Probing the Open Global Health Chemical Diversity Library for Multistage-Active Starting Points for Next-Generation Antimalarials” (ACS Infect Dis, 2020).

test: Toxicity liver stage against HepG2, at 10uM; format: cell-based; set-up: test concentration 10 uM, cell line HepG2-A16-CD81EGFP; conditions: human, HepG2-A16-CD81EGFP cells; read-out: INHIBITION
Summary of the method: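 Uninfected HepG2-A16-CD81EGFP cells, 3 × 10^3 per well, 1536-well, plated on prespotted compound at 10 μM final, parasite-free screening media added to match infected plates; puromycin 10 μM positive, DMSO 0.5% negative; run in parallel with 48 h PbLuc assay at 37 °C, 5% CO2; viability by CellTiter-Glo luminescence, normalized to controls.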

Row | SMILES | cytotoxicity at 10 µM [%]
1 | CC(Sc1nc(N)cc(N)n1)c1nc(C(C)(C)C)no1 (stereo unspecified) | -5.27
2 | CC[C@H]1CN2CC[C@H]1C[C@@H]2CNC(=O)Nc1ccc(Br)cc1 | 1.08
3 | COCC(=O)N1CCN2C(=O)OC[C@H]2C1 | 1.82
4 | O=C(NC[C@H]1CCCC[C@H]1O)c1ccc2nc(-c3ccco3)[nH]c2c1 | -5.78
5 | COCCn1ccc(=O)c(OCC(=O)Nc2ccc(Br)cc2)c1C | 0.185
6 | CCN(C)C(=O)c1ccc2c(c1)C(c1nc[nH]n1)CN2S(C)(=O)=O (stereo unspecified) | -137
7 | CO[C@H]1CN(S(=O)(=O)c2cn(C)cn2)[C@@H]2CCCO[C@H]12 | -132
8 | O=C(c1ccc[nH]1)N1CCOC2(COCCN(c3cncnc3)C2)C1 (stereo unspecified) | 7.7
9 | CC(C)[C@H](NC(=O)NC1CCS(=O)(=O)C1)C(=O)NCc1ccccc1Cl (stereo partly specified) | 5.91
10 | CC(C)n1ncc2c1NC(=O)CC21C(=O)Nc2c(Cl)cccc21 (stereo unspecified) | -1.58
11 | Cc1ncsc1CN1C[C@@H]2COC[C@]2(COc2ccc(C#N)cn2)C1 | -25.6
12 | CCOC(=O)C1CCN(c2nccc(-n3nc(C)cc3C)n2)CC1 | -8.99
13 | O=C(Nc1cc(-c2ccncc2)no1)C1CCCCC1 | -5.37
14 | COc1ccccc1N1CC(NC(=O)Cn2cc(C)nn2)CC1=O (stereo unspecified) | 11.6
15 | CS(=O)(=O)c1cn[nH]c1C1CCCCN1C(=O)c1ccsc1 (stereo unspecified) | -18.6
16 | CCn1nnnc1-c1cccc(NC(=O)COC2CCCC2)c1 | -0.47
17 | O=S(=O)(Cc1cc(-c2ccccc2)no1)CC1CCCO1 (stereo unspecified) | 4.7
18 | O=C(Nc1ccc(-c2csnn2)cc1)N1CC[C@H](O)C1 | -4.62
19 | CS(=O)(=O)CCn1ccc(NCc2ccc(C#N)cc2)n1 | 6.56
20 | Cc1cccc(N2CCN(C(=O)CNCCn3cccn3)CC2)c1 | -6.16
21 | CNS(=O)(=O)c1c(C)sc2ccccc12 | 4.18
22 | Cc1oc(C(=O)Nc2cccc(Cl)c2C)cc1S(N)(=O)=O | 7.46
23 | CCCNC(=O)CNC(=O)CC1CCCc2cc(OC)ccc21 (stereo unspecified) | -4.52

Row | SMILES | cytotoxicity at 10 µM [%]
24 | Cc1nc(C(NC(=O)CN(C)C(C)C)c2ccccc2F)no1 (stereo unspecified) | -2.64
25 | CN(Cc1nc2ccccc2[nH]1)C(=O)CN(C)c1ccccc1 | -2.46
26 | COc1ccc2c(c1)CCCC2CC(=O)NCC(=O)O (stereo unspecified) | -4.31
27 | COc1ccc(C)cc1CN1CCN(Cc2nccn2C)C(C)C1 (stereo unspecified) | 1.43
28 | Cc1cc(CNC(=O)NCC(O)c2cccc(C(F)(F)F)c2)no1 (stereo unspecified) | -6.79
29 | CCc1ncncc1C(=O)NCCNS(=O)(=O)c1ccc(C)cc1 | -5.95
30 | Cc1ccccc1CN(Cc1ccccn1)C(=O)CN(C)C(C)C | -0.675
31 | Cc1c(C(=O)NC2=NCCS2)cnn1-c1ccc(Cl)cc1 | 1.51
32 | O=C(CCc1cccs1)NCC1CCCN1c1cccnn1 (stereo unspecified) | -1.9
33 | CCC(C)NC(=O)c1cccc(CNC(=O)CC(F)(F)F)c1 (stereo unspecified) | 6.99
34 | CCNS(=O)(=O)C1CCN(C(=O)c2c(F)cc(F)cc2F)C1 (stereo unspecified) | 7.43
35 | CNC(=O)Cc1ccccc1NC(=O)NCc1ccc(SC)cc1 | -1.88
36 | CC(C)NC(=O)NCc1ccnc(N(C)C)n1 | -3.63
37 | N#Cc1ccc(CNC(=O)C2=NN(c3ccccc3)C(=O)CN2)cc1 | -1.8
38 | CCC(CC)N(C)S(=O)(=O)c1ccc(CCNC(C)=O)s1 | -3.45
39 | Cc1ccc(-c2nnc(CN3CCNC(=O)C3)o2)cc1 | -1.26
40 | Cc1cc(NC(=O)NCCc2cccnc2)n(C)n1 | -3.86
41 | Cn1ccnc1-c1cccc(NC(=O)NCCCN2CCOCC2)c1 | -5.01
42 | Cc1ccc(NC(=O)N(CCO)Cc2ccsc2)cc1 | 3.58
43 | O=C(CCNS(=O)(=O)c1ccccc1)N1CCOC(c2ccccc2)C1 (stereo unspecified) | 6.6
44 | COc1ccc2cccc(CC(=O)NCc3nccc(N)n3)c2c1 | 0.684
45 | CCc1nnc(C(C)N(C)Cc2c(C)nn(-c3ccccc3)c2C)o1 (stereo unspecified) | -9.85
46 | COCc1noc(-c2nn(-c3ccc(F)c(F)c3)c3c2CCC3)n1 | -2.75

Row | SMILES | cytotoxicity at 10 µM [%]
47 | Cc1ccc(N2CCCC(N(C)c3ncnc4c3CCC4)C2)nn1 (stereo unspecified) | 6.86
48 | CN(Cc1nccn1C)C(=O)C1COCC(=O)N1Cc1ccccc1 (stereo unspecified) | 1.01
49 | Cc1nc(CNC(=O)Nc2ccc(N(C)C)nc2)sc1C | -0.222
50 | CSCc1cc(C(=O)NC2(C#N)CCSC2)ccc1F (stereo unspecified) | -4.59
51 | Cc1cc(C)n(C2CN(Cc3ccccn3)C2)n1 | -3.67
52 | Cc1nn2c(nc1=O)-c1ccccc1NC2C(=O)O (stereo unspecified) | 5.32
53 | CN(C)C(=O)C1CSCN1C(=O)CCc1ccco1 (stereo unspecified) | -6.53
54 | Cc1ccc(C(=O)Nc2ccc(N3CCCC3)cn2)cc1C | 26.9
55 | Cc1nc(C2CCCN2CCOCC2CC2)no1 (stereo unspecified) | -4.56
56 | C=C(C)COCCNC(=O)N1CCc2c(cccc2OC)C1 | 3.55
57 | CC(C)c1nc(CNc2ccc(CNS(C)(=O)=O)cc2)cs1 | 3.82
58 | Cn1ccc(NC(=O)Cc2cccc(F)c2)n1 | 1.44
59 | Cc1nc(CNC(=O)CC2C(=O)NCCN2Cc2ccccc2C)n[nH]1 (stereo unspecified) | -7.21
60 | COc1cc(C(=O)NCC2CCCN(Cc3ccco3)C2)ccn1 (stereo unspecified) | -3.94
61 | O=C1NCC2(CCCN(C(=O)Nc3ccc4scnc4c3)CC2)O1 (stereo unspecified) | -5.59
62 | CC1(C)OC(=O)N(CC(=O)N2CCC(c3ccccc3Cl)C2)C1=O (stereo unspecified) | -21.4
63 | CO[C@H]1CN(Cc2c(C)ccc3ncccc23)CC[C@H]1N | -146
64 | CSCCCN1CCC(c2nnc(Cn3ccnc3)n2C2CC2)CC1 | 0.872
65 | O=C(CCN1CCCCC1)N1CCC(Cc2ccc(CO)cc2)C1 (stereo unspecified) | -7.33
66 | Cc1nc(O)cc(CN2C[C@H](NC(=O)C3CCCC3)[C@@H](C3CC3)C2)n1 | -4.7
67 | O=C(CN1CCCC1c1nc(-c2ccccn2)no1)N1CCNCC1 (stereo unspecified) | 9.28
68 | Cc1ccnn1CC(=O)N1CCCN(C2Cc3ccccc3C2)CC1 | -120
69 | CN1CCN(S(=O)(=O)N2CCCCC2CCc2ccc(O)cc2)CC1 (stereo unspecified) | -1.94

Row | SMILES | cytotoxicity at 10 µM [%]
70 | COc1ccc(Cl)cc1C(C(=O)O)N(C)Cc1ccon1 (stereo unspecified) | -5.92
71 | CN1CCN(C[C@H]2CC[C@@H](Cc3ccc(CN4CCCC4)cc3)O2)CC1 | -7.32
72 | Cn1cc(C(=O)N2CCCN(C3Cc4ccccc4C3)CC2)cn1 | -3.68
73 | CNC(=O)[C@@H]1C[C@H](N)CN1Cc1cc2cc(OC)ccc2nc1O | -6.69
74 | O=C1OCCN1C1CCN(Cc2cc3n(n2)CCCNC3)CC1 | 12.7
75 | Cc1[nH]c(=O)[nH]c(=O)c1CC(=O)N1CCCN(CC2CC2)C(C(C)C)C1 (stereo unspecified) | -160
76 | CCn1c(N)nc2cc(C(=O)N3CCCOCC3)cnc21 | -8.24
77 | CCNC(=O)[C@@H]1C[C@H](N)CN1c1cc(CC)nc(N(C)C)n1 | -3.08
78 | Cc1cccc(C)c1Oc1ncccc1CNC(=O)C1(C)CCCNC1 (stereo unspecified) | 0.687
79 | COc1ccc(C(=O)N2CC(c3ccncc3)C2)c(OC)c1OC | -1.86
80 | Cc1ccc(NC2CCN(C(=O)c3cscn3)CC2)nn1 | -8.73
81 | c1ccc(CCN2CCOC(CNc3cccnn3)C2)nc1 (stereo unspecified) | -1.56
82 | Cc1ccc(-c2nc(C(=O)N3CCCC(C(N)=O)C3)cs2)c(C)c1 (stereo unspecified) | -2.9
83 | COc1c(CNCCNC(=O)c2ccc(C)cc2)c(C(C)C)nn1C | -0.945
84 | COCCN1CCN(CCS(C)(=O)=O)CC1C (stereo unspecified) | -1.22
85 | Cc1ccc(N2CCCC(NCc3nnc4n3CCCC4)C2=O)cc1 (stereo unspecified) | -6.69
86 | Cc1noc(C2CCCN(C(=O)c3ccc(N(C)C)nc3)C2)n1 (stereo unspecified) | -4.69
87 | Cc1ccc(C)c(OCCC(=O)N2CCCN(CC(N)=O)CC2)c1 | -8.54
88 | CCn1cc(CN2CCCN(C(=O)c3cccc(C#N)c3)CC2)cn1 | 0.893
89 | CCOc1ncccc1CNC(=O)NCC(O)c1ccccc1OC (stereo unspecified) | -6.85
90 | CCN(CC1CCCO1)C(=O)Nc1ccc(OC)c(C)c1 (stereo unspecified) | -12.9
91 | Cc1nn(C)c(C)c1C1CCCN1C(=O)c1ccc(N(C)C)nn1 (stereo unspecified) | -10.6
92 | C1CCCN(C2CCCN(Cc3noc(C4CC4)n3)C2)CC1 (stereo unspecified) | -8.84

Row | SMILES | cytotoxicity at 10 µM [%]
93 | NC(=O)C1CCN(C(=O)NCCOc2ccc3c(c2)OCO3)C1 (stereo unspecified) | -13.3
94 | CCc1nc(CN(C)C2CCN(CCc3cccs3)C2)no1 (stereo unspecified) | -8.7
95 | O=C(NCC(=O)N1CCC2(CC1)OCCO2)c1ccoc1 | -9.55
96 | Cc1ccc(F)cc1S(=O)(=O)NCc1cccc(C(=O)N2CCCC2)c1 | -15.1
97 | CCn1c(C)nnc1CN(C)C1CCN(CCCSC)C1 (stereo unspecified) | -6.21
98 | Cc1cc(CN(C)C2CCCN(Cc3noc(C)n3)C2)on1 (stereo unspecified) | -5.85
99 | Cc1csc(CNC(=O)Cc2ccc3c(c2)OCCO3)n1 | -1.3
100 | CCn1cnnc1C1CCCN(C(=O)COc2ccc(Cl)cc2)C1 (stereo unspecified) | -5.26
101 | Cn1cc(N2C[C@@H]3CN(Cc4ccoc4)C[C@@H]3C2=O)cn1 | -2.93
102 | COc1ccc2c(c1)C1(CCN(Cc3ccccn3)CC1)N(C)CC2 | -150
103 | Cc1nn(C)c(N(C)C)c1CNCc1cccc(CN(C)C)c1 | -3.01
104 | O=C(c1ccco1)N1CCCC12CCN(c1ncccn1)CC2 | 3.23
105 | Cc1cc(C(=O)N2C[C@@H]3COC[C@]3(CN(C)C)C2)sc1C | -146
106 | CN1CCS(=O)(=O)[C@@H]2CCN(C(=O)c3ccccc3)CC[C@@H]21 | -127
107 | O=C(NC[C@H]1OC[C@@H]2CN(Cc3ccco3)CC[C@@H]21)c1cscn1 | -145
108 | Cc1noc(C)c1CN(C)CC(=O)Nc1ccnn1C(C)C1CC1 (stereo unspecified) | -2.82
109 | CSCC(=O)N1C[C@@H]2CC[C@H]1CN(Cc1ccccc1)C2 | -14.9
110 | CSCC(=O)N1C[C@@H]2CC[C@H]1CN(C1Cc3ccccc3C1)C2 | -6.08
111 | O=C(c1cnccn1)N1C[C@H]2CC[C@@H](C1)N(C(=O)CCc1ccsc1)C2 | 3.24
